{
  "source": "paper PMC6127800",
  "about": "(Molecular Pharmaceutics, 2018)",
  "key": {"[1]": {"assay": "Ex vivo biodistribution of [68Ga]WL12 in hPD-L1 and CHO tumor model", "set-up": "species or system mice", "settings": "female, NSG, mouse, iv, 25 uCi, total radioactivity", "method_in_brief": "(§1)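 Female NSG mice, 6–8 weeks old, carried s.c. CHO cells stably expressing human PD-L1 and parental CHO cells (10 × 10^6, opposite upper flanks), used at 200−500 mm3. Radiotracer was given i.v. at 25 μCi, with tissues taken at 15, 60 and 120 min (n = 3). Blocking (n = 2) used 50 μg unlabeled peptide s.c. 60 min pre-tracer. %ID/g was decay-corrected against triplicate 68Ga standards; tumor-to-blood and tumor-to-muscle ratios were derived.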"}, "[2]": {"system": "hPD-L1 and CHO tumors", "assay": "Ex vivo biodistribution of [68Ga]WL12 in hPD-L1 and CHO tumor model", "set-up": "species or system mice", "settings": "120 min", "method_in_brief": "as §1"}, "[3]": {"type": "in vivo, mice", "settings": "female, NSG, mouse, iv, 25 uCi, total radioactivity"}, "[4]": {"system": "MDAMB231 and SUM149 tumors", "type": "in vivo, mice", "settings": "60 min; 50 μg WL12 s.c. 60 min before tracer, n = 2"}},
  "note": "Like-named read-outs stand apart in the source and are kept apart here.",
  "data": [
    {"smiles": "CCCC[C@H]1C(=O)N(C)[C@@H](CCCC)C(=O)N[C@@H](CCCNC(=O)CCC(C(=O)O)N2CCN(CC(=O)O)CCN(CC(=O)O)CCN(CC(=O)O)CC2)C(=O)N[C@H](C(=O)NCC(N)=O)CSCC(=O)N[C@@H](Cc2ccc(O)cc2)C(=O)N(C)[C@@H](C)C(=O)N[C@@H](CC(N)=O)C(=O)N2CCC[C@H]2C(=O)N[C@@H](Cc2c[nH]cn2)C(=O)N[C@@H](CC(C)C)C(=O)N2C[C@H](O)C[C@H]2C(=O)N[C@@H](Cc2c[nH]c3ccccc23)C(=O)N[C@@H](CO)C(=O)N[C@@H](Cc2cn(C)c3ccccc23)C(=O)N1C", "note": "(stereo partly shown) [[^68Ga]WL12, metal not drawn]", "values": [
      {"measurement": "tissue uptake at 1 h", "setting": "[1]; CHO tumor", "result": "1.33 ± 0.21", "unit": "%ID/g"},
      {"measurement": "tissue uptake at 1 h", "setting": "[1]; blood", "result": "3.3 ± 0.4", "unit": "%ID/g"},
      {"measurement": "tissue uptake at 2 h", "setting": "[1]; blood", "result": "0.6 ± 0.01", "unit": "%ID/g"},
      {"measurement": "tissue to tissue ratio at 2 h", "setting": "[1]; hPD-L1 tumor / blood", "result": "16 ± 3.4"},
      {"measurement": "tissue to tissue ratio at 1 h", "setting": "[1]; hPD-L1 tumor / muscle", "result": "59.8 ± 16.5"},
      {"measurement": "tissue to tissue ratio at 2 h", "setting": "[1]; hPD-L1 tumor / muscle", "result": "100 ± 61.2"},
      {"measurement": "tissue uptake at 0.25 h", "setting": "[1]; hPD-L1 tumor", "result": "19.4 ± 3.3", "unit": "%ID/g"},
      {"measurement": "tissue uptake at 1 h", "setting": "[1]; hPD-L1 tumor", "result": "11.6 ± 3.18", "unit": "%ID/g"},
      {"measurement": "tissue uptake at 2 h", "setting": "[1]; hPD-L1 tumor", "result": "9.89 ± 1.72", "unit": "%ID/g"},
      {"measurement": "tissue uptake at 1 h", "setting": "[1]; kidney", "result": "64.7 ± 12.1", "unit": "%ID/g"},
      {"measurement": "tissue uptake at 2 h", "setting": "[1]; kidney", "result": "27.7 ± 4.09", "unit": "%ID/g"},
      {"measurement": "tissue uptake at 1 h", "setting": "[1]; liver", "result": "15.1 ± 7.6", "unit": "%ID/g"},
      {"measurement": "tissue uptake at 2 h", "setting": "[1]; liver", "result": "2.7 ± 0.2", "unit": "%ID/g"},
      {"measurement": "hPD-L1/CHO tumor ratio", "setting": "[2]", "result": "19.7 ± 2.7"},
      {"measurement": "tissue uptake at 1 h", "setting": "[3]; MDAMB231 tumor", "result": "4.97 ± 0.8", "unit": "%ID/g"},
      {"measurement": "tissue uptake at 1 h", "setting": "[3]; SUM149 tumor", "result": "1.9 ± 0.1", "unit": "%ID/g"},
      {"measurement": "tissue uptake at 1 h", "setting": "[3]; kidney", "result": "65.6 ± 3.6", "unit": "%ID/g"},
      {"measurement": "tissue uptake at 1 h", "setting": "[3]; liver", "result": "11.4 ± 0.7", "unit": "%ID/g"},
      {"measurement": "reduction in MDAMB231 tumor uptake with blocking dose of WL12", "setting": "[4]", "result": "> 50", "unit": "%"}
    ]}
  ]
}
